Compound activity: PubChem BioAssay, The Scripps Research Institute Molecular Screening Center
EBNA-1 inh: blocks EBNA-1 binding to DNA | EBNA-1 DNA binding, fluorescence polarization | inhibition, % at 14.8 µM | 0.34% of 300,000 active; in the data active = inhibition above about 28%
GPR7 antag: blocks human GPR7 receptor signaling. P48145. GPR7-expressing cells, fluorescence antagonist assay. inhibition, % at 4.4 µM. 1.1% of 290,000 active; in the data active = inhibition above about 16%, passing the limit was not always enough;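 note: cells stimulated with the agonist NPW; 0% = agonist with vehicle and 100% = vehicle without agonist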
Target sequence (P48145 whole entry, looked up): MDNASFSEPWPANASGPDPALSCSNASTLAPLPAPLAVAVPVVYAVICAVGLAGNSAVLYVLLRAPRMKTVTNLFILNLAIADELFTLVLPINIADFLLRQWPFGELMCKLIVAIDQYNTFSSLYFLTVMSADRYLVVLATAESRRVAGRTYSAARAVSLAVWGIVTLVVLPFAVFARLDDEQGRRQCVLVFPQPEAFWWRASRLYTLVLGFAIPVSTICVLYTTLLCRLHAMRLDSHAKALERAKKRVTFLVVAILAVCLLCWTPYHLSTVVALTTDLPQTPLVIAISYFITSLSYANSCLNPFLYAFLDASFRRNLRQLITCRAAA
DNA FID counter: counter-screen for HCV NS3 helicase inhibitors: DNA intercalator displacement; DNA fluorescent intercalator displacement, fluorescence; 0.17% of 290,000 active; inhibition, % at 7.9 µM; AID 1845; in the data active = inhibition above about 37%;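 note: 0% = vehicle and 100% = reference compound; higher means more ethidium bromide displaced from hairpin DNA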
HCV NS3 hel inh: inhibitors of Hepatitis C virus NS3 helicase; NS3 helicase DNA unwinding, Cy5 molecular beacon fluorescence; inhibition, % at 10.9 µM; 0.56% of 290,000 active;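 active = inhibition above the mean of all tested compounds plus 3 SD, set per campaign, cut at about 35% in these data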;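 note: 0% = DMSO wells and 100% = thioflavine S control wells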
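test system = hepatitis C virus NS3 helicase domain fragment enzyme | reagent = annealed dual-labelled DNA beacon duplex, ATP-started | times = 1 h at 25 °C | detection = Cy5 fluorescence, 0 and 60 min reads | read-out basis = percent inhibition from t60/t0 fluorescence ratio | control set = DMSO and thioflavine S | replication = one well per compound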
ZTA counter: ZTA (EBV) inhibition in EBNA-1 counter-screen | P03206 | AID 2234 | inhibition, % at 11 µM | ZTA-DNA binding, fluorescence polarization | 0.15% of 320,000 active; in the data active = inhibition above about 33%
Target sequence (P03206 whole entry, looked up): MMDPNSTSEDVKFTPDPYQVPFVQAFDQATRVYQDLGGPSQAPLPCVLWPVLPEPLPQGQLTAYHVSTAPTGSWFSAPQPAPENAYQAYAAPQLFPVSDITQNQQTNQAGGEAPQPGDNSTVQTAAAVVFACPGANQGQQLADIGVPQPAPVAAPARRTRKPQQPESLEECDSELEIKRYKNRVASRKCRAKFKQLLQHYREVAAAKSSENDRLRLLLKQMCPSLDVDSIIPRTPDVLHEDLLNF
GPR7 antag cf: human GPR7 antagonism, confirmation assay | inhibition, % at 4.4 µM | 52% of 2,400 active | AID 1952 | shares compounds with GPR7 antag | GPR7-expressing cells, calcium fluorescence antagonist mode; in the data active = inhibition above about 24%;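 note: stimulated with the GPR7 agonist NPW; 0% = agonist plus vehicle and 100% = vehicle alone without agonist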
MCHR1 antag: counter-screen for GPR7 antagonists: antagonists of human MCHR1; shares compounds with GPR7 antag; MCHR1-expressing cells, fluorescence antagonist assay; inhibition, % at 4.4 µM; 62% of 2,400 active; AID 2148; in the data active = inhibition above about 22%;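 note: 0% = vehicle with agonist and 100% = vehicle without agonist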
The depositor's hits bear a star. Hits are enriched below; roughly 2% of the tested compounds scored in any of these assays.

Cc1ccc(C(c2nnnn2C(C)(C)C)N2CCN(C3CCCC3)CC2)cc1 (stereo unspecified) was read as EBNA-1 inh 13, GPR7 antag -5, DNA FID counter 6, HCV NS3 hel inh -3 and ZTA counter 16.
For Cc1ccccc1CSc1nnc(-c2cccs2)n1Cc1ccco1 the results were EBNA-1 inh 6, GPR7 antag 11, DNA FID counter -33, HCV NS3 hel inh -16 and ZTA counter 14.
Screening Oc1ccc(-c2csc(-c3ccccc3)n2)cc1O returned EBNA-1 inh 7, GPR7 antag 27*, DNA FID counter -3, HCV NS3 hel inh 13, ZTA counter -15, GPR7 antag cf 17 and MCHR1 antag 7.
Screening CCn1c(SCC(=O)NCc2ccc3c(c2)OCO3)nnc1-c1ccco1 returned EBNA-1 inh 4, GPR7 antag -12, DNA FID counter -12, HCV NS3 hel inh -1 and ZTA counter 4.
Screening Cc1cccc(OCC(=O)Nc2ccc3oc(=O)ccc3c2)c1 returned EBNA-1 inh -5, GPR7 antag 36*, DNA FID counter -21, HCV NS3 hel inh -2, ZTA counter -11, GPR7 antag cf 33* and MCHR1 antag 36*.
For CC(c1ccco1)N(C(=O)c1cc(Cl)cc(Cl)c1)c1ccccn1 (stereo unspecified) the results were EBNA-1 inh -6, GPR7 antag -15, DNA FID counter -32, HCV NS3 hel inh 0 and ZTA counter -14.
Screening COc1ccc(/C=N/NC(=O)c2cccc(Br)c2)cc1COc1ccccn1 returned EBNA-1 inh -16, GPR7 antag 31*, DNA FID counter -31, HCV NS3 hel inh 5, ZTA counter 2, GPR7 antag cf -4 and MCHR1 antag 48*.
CN(CC(=O)Nc1ccccc1Cl)C(=O)c1cccc(S(=O)(=O)N2CCN(c3ccc(F)cc3)CC2)c1 was read as EBNA-1 inh -4, GPR7 antag 31*, DNA FID counter -30, HCV NS3 hel inh -21, ZTA counter -6, GPR7 antag cf 24* and MCHR1 antag 53*.
For COc1ccc(-c2ccc(-c3nc4c(c(=O)[nH]c(=O)n4Cc4ccccc4)n3C)o2)c([N+](=O)[O-])c1 the results were EBNA-1 inh 11, GPR7 antag -5, DNA FID counter -4, HCV NS3 hel inh 18 and ZTA counter 19.
For CC(=O)CSc1ccc(-c2nc3cc(C)c(C)cc3[nH]2)cn1 the results were EBNA-1 inh 0, GPR7 antag -2, DNA FID counter -12, HCV NS3 hel inh -1 and ZTA counter 18.
For O=C(COC(=O)CC1Sc2ccccc2NC1=O)NCc1ccccc1 (stereo unspecified) the results were EBNA-1 inh 3 and ZTA counter -5.
Cc1cccc(Cn2c(C)nc3ccc([N+](=O)[O-])cc3c2=O)c1 was read as EBNA-1 inh -3, GPR7 antag 45*, DNA FID counter 6, HCV NS3 hel inh -16, ZTA counter 6, GPR7 antag cf 36* and MCHR1 antag 43*.
Screening CCCCn1c(SCC(=O)N2CCCCC2C)nc2cc(S(N)(=O)=O)ccc21 (stereo unspecified) returned EBNA-1 inh 4, GPR7 antag 36*, DNA FID counter -24, HCV NS3 hel inh 9, ZTA counter 3, GPR7 antag cf -20 and MCHR1 antag 8.
Screening Cc1ccc(NC(=O)CSc2nn(-c3ccccc3)c(=S)s2)cc1S(=O)(=O)N(C)C returned EBNA-1 inh 7, GPR7 antag 21*, DNA FID counter -6, HCV NS3 hel inh -17, ZTA counter -1, GPR7 antag cf 56* and MCHR1 antag 68*.
For Nc1cccc(-c2nc3ccc(C(=O)c4ccccc4)cc3[nH]2)c1 the results were EBNA-1 inh 8, GPR7 antag 43*, DNA FID counter -8, HCV NS3 hel inh -14, ZTA counter 3, GPR7 antag cf 27* and MCHR1 antag 63*.
`COc1cccc(CN(C)CC(=O)NCc2ccc(F)cc2)c1OC` gave EBNA-1 inh -6, GPR7 antag 5, DNA FID counter -1, HCV NS3 hel inh 4 and ZTA counter 20.
Screening Cc1ccc(-c2nc(=O)[nH]c3ccc(Br)cc23)cc1 returned GPR7 antag -28, DNA FID counter -19 and HCV NS3 hel inh -7.
Screening O=C(CNC(=O)c1ccccc1F)OCn1nnc2ccccc2c1=O returned ZTA counter 8.
Screening CC1(c2ccc(OC(F)F)cc2)NC(=O)N(CC(=O)NC2CCCCC2)C1=O (stereo unspecified) returned EBNA-1 inh -2, GPR7 antag 7, DNA FID counter -9, HCV NS3 hel inh -7 and ZTA counter 6.
`CCn1c(CNc2ccc(Cl)cc2)nnc1SCc1ccc(Cl)cc1` gave EBNA-1 inh 2, GPR7 antag 34*, DNA FID counter -27, HCV NS3 hel inh 8, ZTA counter 10, GPR7 antag cf 41* and MCHR1 antag 45*.
For CC(C)(C)N(NC(=O)Nc1ccccc1)C(=O)c1ccccc1 the results were EBNA-1 inh -8, GPR7 antag -6, DNA FID counter -2, HCV NS3 hel inh -8 and ZTA counter -3.
`COc1ccc2cc(/C=N/NC(=O)c3c(Cl)cnn3C)c(Cl)nc2c1` gave EBNA-1 inh -1, GPR7 antag -3, DNA FID counter -4, HCV NS3 hel inh -12 and ZTA counter -3.
`CN(C)c1ccc(C(C(=O)NCC2CCCO2)N(Cc2ccccc2)C(=O)c2snc(C(N)=O)c2N)cc1` (stereo unspecified) gave EBNA-1 inh -6, GPR7 antag -7, DNA FID counter -47, HCV NS3 hel inh -9 and ZTA counter 1.
For CS(=O)(=O)N1CCc2cc(-c3csc(NC(=O)Cc4cccs4)n3)ccc21 the results were EBNA-1 inh 12, GPR7 antag 39*, DNA FID counter -11, HCV NS3 hel inh -12, ZTA counter 16, GPR7 antag cf 69* and MCHR1 antag 83*.
Screening COc1ccc(CC2(CO)CCN(Cc3nc(C(C)C)cs3)CC2)cc1 returned EBNA-1 inh 0, GPR7 antag 25*, DNA FID counter 9, HCV NS3 hel inh -2, ZTA counter -14, GPR7 antag cf 8 and MCHR1 antag 40*.
`CCc1ccc(C2CC(c3ccccc3Cl)Nc3nc(N)nn32)cc1` (stereo unspecified) gave EBNA-1 inh 0, GPR7 antag 30*, DNA FID counter -24, HCV NS3 hel inh 6, ZTA counter 10, GPR7 antag cf 42* and MCHR1 antag 19.
`O=C(COC(=O)c1cc(NS(=O)(=O)c2cccs2)ccc1O)Nc1ccc(F)c(F)c1F` gave EBNA-1 inh -13, GPR7 antag -6, DNA FID counter 1, HCV NS3 hel inh -3 and ZTA counter -3.
